Laboratory results reported in ChEMBL document CHEMBL2311329, “Synthesis and biological evaluation of a folate-targeted rhaponticin conjugate” (Bioorg Med Chem, 2013).
Activity calls are given as the source filed them. The rule behind the calls is not given here.

Legend:
KB = test: Antitumor activity against FR-positive human KB cells assessed as decrease in cell viability measured after 48 hrs by MTT proliferation assay; format: functional, cell-based
Method in brief: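 Cells kept in folate-free RPMI with 10% heat-inactivated FCS. Seeded at 1.0 × 10^4 cells/well and left to adhere overnight. Medium then replaced with drug at 0.1–500 nM, with or without 0.01 mM FA competitor, for 48 h at 37 °C. MTT added for 3 h, formazan dissolved in DMSO, A570 read against a no-MTT baseline. Viability given as % of control; 5 repeats.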

[1] = Half life in human serum at 37 degC; format: ADME, cell-free
Method in brief: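 Compound added to human serum at a final 200 µM and held at 37 °C in a water bath for up to 24 h. Samples taken at 1–3, 5, 8, 12, 18 and 24 h (n = 3). Compound recovered by solid-phase extraction after adding 6 M guanidine (pH 7.4), then measured by HPLC as % recovery.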

Mus musculus = test: Toxicity in FR-positive human KB cells implanted Balb/c mouse assessed as gross toxicity at 2 umol/kg, iv TIW 2 week schedule; format: organism-based; settings: in vivo, 336 h
Method in brief: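 Female Balb/c mice, 6–7 weeks old, on folate-free diet. 1 × 10^6 KB cells injected into the dorsal subcutis. Dosing began at tumor volumes of 50–110 mm³: 2 µmol/kg iv, three times a week for 2 weeks, alone or with 40-fold excess FA; PBS for controls. Caliper volumes (0.5 × L × W²) every 2–3 days; body weight followed. n = 5 per cohort.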

M109 = test: In vivo antitumor activity against FR-positive mouse M109 cells implanted in Balb/c mouse assessed as decrease in tumor volume at 2 umol/kg, iv treated 33 days after implantation for TIW 3 week schedule; format: functional, organism-based

Row | Compound | inhibition (KB) | IC50 (KB) | half-life [1] | Activity (Mus musculus) | inhibition (M109)
1 | COc1ccc(/C=C/c2cc(O)cc(O[C@@H]3O[C@H](CNC(=O)OCCSSc4ccccn4)[C@@H](O)[C@H](O)[C@H]3O)c2)cc1O | Active |  |  |  | 
2 | COc1ccc(/C=C/c2cc(O)cc(O[C@@H]3O[C@H](CN)[C@@H](O)[C@H](O)[C@H]3O)c2)cc1O | Active |  |  |  | 
3 | COc1ccc(/C=C/c2cc(O)cc(O[C@@H]3O[C@H](CO)[C@@H](O)[C@H](O)[C@H]3O)c2)cc1O [RHAPONTIN] |  | 34 nM | 3.5 h | Toxic | Active
